From ChEMBL document CHEMBL5230174, “Synthesis and properties of the kojic acid dimer and its potential for the treatment of Alzheimer's disease” (RSC Med Chem, 2023)
Activity calls are given as the source filed them. The rule behind the calls is not given here.

What was measured:
H9c2 [1] = test: Antioxidant activity in rat H9c2 cells assessed as reduction in H2O2-induced intracellular ROS accumulation at 125 to 500 uM pretreated for 24 hrs followed by H2O2 challenge for 4 hrs by DCFH-DA staining based inverted fluorescence microscopy; assay type: functional, cell-based; details: dose 125-500 µM, time 28.0 hrs
[2] = molecular target: Amyloid-beta precursor protein (Homo sapiens) (UniProt P05067); test: Inhibition of HFIP-pretreated human amyloid beta (1 to 42) aggregation at 50 uM incubated for 24 hrs under dark condition by Thioflavin T dye based fluorometric analysis
Sequence of Amyloid-beta precursor protein (Homo sapiens) (P05067 whole entry): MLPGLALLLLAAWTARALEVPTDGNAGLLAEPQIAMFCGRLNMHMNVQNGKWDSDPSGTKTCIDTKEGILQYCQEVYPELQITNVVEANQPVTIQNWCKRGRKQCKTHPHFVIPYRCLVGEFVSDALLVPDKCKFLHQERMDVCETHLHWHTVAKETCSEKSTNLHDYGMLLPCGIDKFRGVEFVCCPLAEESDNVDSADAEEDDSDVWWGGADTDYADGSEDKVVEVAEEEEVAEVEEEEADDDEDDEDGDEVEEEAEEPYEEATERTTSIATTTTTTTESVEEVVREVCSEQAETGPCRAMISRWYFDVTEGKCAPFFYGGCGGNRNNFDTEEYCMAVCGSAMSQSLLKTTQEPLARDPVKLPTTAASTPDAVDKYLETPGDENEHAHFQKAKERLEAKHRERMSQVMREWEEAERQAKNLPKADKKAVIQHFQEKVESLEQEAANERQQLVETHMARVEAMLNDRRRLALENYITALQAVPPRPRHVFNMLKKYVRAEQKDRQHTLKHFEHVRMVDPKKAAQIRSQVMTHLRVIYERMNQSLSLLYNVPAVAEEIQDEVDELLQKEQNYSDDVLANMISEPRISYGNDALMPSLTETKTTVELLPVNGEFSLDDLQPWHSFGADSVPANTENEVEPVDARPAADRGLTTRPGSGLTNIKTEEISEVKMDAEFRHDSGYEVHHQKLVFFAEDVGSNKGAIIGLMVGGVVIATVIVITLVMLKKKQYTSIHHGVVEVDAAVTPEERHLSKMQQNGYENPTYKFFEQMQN
How it was run: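 HFIP-pretreated human Aβ1–42 dissolved at 1000 μM in 1% NH4OH, sonicated 1 h cold, stored −20 °C, diluted in PBS pH 7.4. Aβ (25 μM final) incubated with compound (50 μM final) or PBS 24 h at 37 °C in dark. Aliquot mixed with 5 μM ThT in Gly-NaOH pH 8.5, shaken 5 min; fluorescence ex 450/em 490 nm. Inhibition = 1 − Fs/F0, background ThT subtracted; three independent experiments.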

[3] = Metal chelating activity assessed as compound-Mn2+ complex formation by measuring optical responses at 100 uM in presence of Mn(CH3COO)2 by UV-Vis spectroscopy
How it was run: (§1)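 Compound held at 100 μM in HEPES buffer (pH 7.4). The metal salt (CuSO4, ZnCl2, FeCl2, FeCl3·7H2O, AlCl3, Mn(CH3COO)2, MgSO4, NaCl, KCl or CaCl2) was added at one equivalent, and the UV-vis absorption spectrum was recorded from 200 to 800 nm.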

[4] = Antioxidant activity assessed as ABTS radical scavenging activity at 100 uM incubated for 6 mins under dark condition by UV-Vis spectrophotometry relative to kojic acid; assay type: functional
How it was run: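 Samples serially diluted in DMSO, tested at 400–6.25 μM. ABTS (7 mM, water) reacted with 4.96 mM potassium persulfate for 16 h in the dark at room temperature, then diluted to A734 of 0.70 ± 0.02. Working solution mixed 9:1 with sample and shaken 6 min in the dark at room temperature. Absorbance read at 734 nm; scavenging rate (%) is the mean of three independent experiments.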

[5] = Cytotoxicity against mouse BV-2 cells assessed as reduction in cell viability incubated for 24 hrs by MTT assay; assay type: toxicity, cell-based
How it was run: (§2)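 Cells grown with 10% FBS plus penicillin/streptomycin at 37 °C, 5% CO2 (SH-SY5Y in DMEM/F12; BV-2, HT-22, H9c2 in DMEM; L02 in RPMI 1640). Seeded 1 × 10^4 per well, 24 h, then compound in medium 24 h. MTT (5 mg/mL stock) added 4 h at 37 °C; formazan dissolved in DMSO, A490 read.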

[6] = Metal chelating activity assessed as compound-Fe2+ complex formation by measuring optical responses at 100 uM in presence of FeCl2 by UV-Vis spectroscopy; how it was run: as §1
[7] = Antioxidant activity assessed as ABTS radical scavenging activity at 50 uM incubated for 6 mins under dark condition by UV-Vis spectrophotometry; assay type: functional
How it was run: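 ABTS radical cation is generated from 7 mM ABTS and 4.96 mM potassium persulfate, kept dark at room temperature for 16 h, and diluted to A734 0.70 ± 0.02. Samples are serially diluted in DMSO and mixed with working solution, then shaken 6 min at room temperature in the dark before reading A734. Scavenging rate (%) comes from triplicate wells; VC and KA are controls.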

[8] = Metal chelating activity assessed as compound-Na+ complex formation by measuring optical responses at 100 uM in presence of NaCl by UV-Vis spectroscopy; how it was run: as §1
[9] = Antioxidant activity assessed as ABTS radical scavenging activity at 100 uM incubated for 6 mins under dark condition by UV-Vis spectrophotometry; assay type: functional
How it was run: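 Compound dilutions made in DMSO. ABTS (7 mM in water) reacted with 4.96 mM potassium persulfate, 16 h dark at room temperature; working solution adjusted to A734 0.70 ± 0.02. Working solution mixed with sample 9:1, shaken 6 min at room temperature in dark; A734 read on plate reader. Scavenging rate from absorbance; triplicate wells, three independent experiments.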

[10] = Metal chelating activity assessed as compound-Mg2+ complex formation by measuring optical responses at 100 uM in presence of MgSO4 by UV-Vis spectroscopy; how it was run: as §1
[11] = Metal chelating activity assessed as compound-Cu2+ complex formation by measuring optical responses at 100 uM in presence of CuSO4 by UV-Vis spectroscopy; how it was run: as §1
[12] = Metal chelating activity assessed as compound-Zn2+ complex formation by measuring optical responses at 100 uM in presence of ZnCl2 by UV-Vis spectroscopy; how it was run: as §1
[13] = Metal chelating activity assessed as compound-Fe3+ complex formation by measuring optical responses at 100 uM in presence of FeCl3 by UV-Vis spectroscopy; how it was run: as §1
[14] = Cytotoxicity against human L02 cells assessed as reduction in cell viability incubated for 24 hrs by MTT assay; assay type: toxicity, cell-based; how it was run: as §2
BV-2 [15] = test: Antioxidant activity in mouse BV-2 cells assessed as reduction in H2O2-induced intracellular ROS accumulation by measuring intracellular ROS level at 125 uM pretreated for 24 hrs followed by H2O2 challenge for 12 hrs by DCFH-DA staining based flow cytometry (reference value: 40.7%); assay type: functional; parameters: scale not given: the % may be the effect or the level left; details: time 36 hrs
BV-2 [16] = test: Antioxidant activity in mouse BV-2 cells assessed as reduction in H2O2-induced intracellular ROS accumulation by measuring intracellular ROS level at 250 uM pretreated for 24 hrs followed by H2O2 challenge for 12 hrs by DCFH-DA staining based flow cytometry (reference value: 40.7%); assay type: functional; parameters: scale not given: the % may be the effect or the level left; details: time 36 hrs
[17] = Metal chelating activity assessed as compound-Al3+ complex formation by measuring optical responses at 100 uM in presence of AlCl3 by UV-Vis spectroscopy; how it was run: as §1
H9c2 [18] = test: Antioxidant activity in rat H9c2 cells assessed as reduction in H2O2-induced ROS burst by measuring increase in SOD activity at 125 to 500 uM treated with compound prior to H2O2 challenge; assay type: functional, cell-based; details: dose 125-500 µM
[19] = Antioxidant activity assessed as DPPH radical scavenging activity at 100 uM incubated for 30 mins under dark condition by UV-Vis spectrophotometry relative to kojic acid; assay type: functional
How it was run: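 Samples serially diluted in DMSO, tested at 400–6.25 μM. Mixed with 100 μM DPPH in ethanol at 9:1 reagent:sample and shaken 30 min in the dark at room temperature. Absorbance read at 517 nm. Scavenging rate (%) is the mean of three independent experiments, each run in triplicate wells.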

[20] = Induction of intracellular ROS accumulation in mouse BV-2 cells at 500 uM treated for 24 hrs by DCFH-DA staining based flow cytometry (reference value: 7.15%); assay type: toxicity, cell-based; details: bv-2, 24 h
[21] = Antioxidant activity assessed as DPPH radical scavenging activity at 100 uM incubated for 30 mins under dark condition by UV-Vis spectrophotometry; assay type: functional
How it was run: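 Compound dilutions made in DMSO. 100 μM DPPH in ethanol mixed 9:1 with sample, shaken 30 min in dark at room temperature; absorbance read at 517 nm on plate reader. Scavenging rate calculated from absorbance; triplicate wells, three parallel measurements, three independent experiments.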

[22] = Metal chelating activity assessed as compound-Cu2+ complex formation by measuring decrease in absorption band intensity at 370 nm at 100 uM in presence of CuSO4 by UV-Vis spectroscopy
How it was run: (§3)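 Compound held at 100 μM in HEPES buffer (pH 7.4) and titrated with Cu2+ at 12.5–200 μM (nine levels). UV-vis spectra were followed at 370 and 475 nm. Stoichiometry was taken from a plot of absorbance at 475 nm against the Cu2+:compound ratio.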

[23] = Cytotoxicity against rat H9c2 cells assessed as reduction in cell viability incubated for 24 hrs by MTT assay; assay type: toxicity, cell-based; how it was run: as §2
SH-SY5Y = test: Neuroprotective activity against H2O2-induced oxidative damage in human SH-SY5Y cells assessed as increase in cell viability at 500 uM pretreated for 24 hrs followed by H2O2 challenge for 2 hrs by MTT assay; assay type: functional, cell-based; details: time 26.0 hrs
How it was run: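 SH-SY5Y cells are seeded at 1 × 10^4/well in DMEM/F12 with 10% FBS and grown 24 h. They are pretreated with compound for 24 h, then given 200 μM H2O2 for 2 h. MTT (5 mg/mL stock) is added for 4 h, formazan dissolved in DMSO, and A490 read. Viability is given as % of untreated control, mean ± SEM (n = 3).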

H9c2 [24] = test: Antioxidant activity in rat H9c2 cells assessed as reduction in H2O2-induced intracellular ROS accumulation at 125 to 500 uM pretreated for 24 hrs followed by H2O2 challenge for 4 hrs by DCFH-DA staining based flow cytometry; assay type: functional, cell-based; details: dose 125-500 µM, time 28.0 hrs
[25] = Metal chelating activity assessed as compound-K+ complex formation by measuring optical responses at 100 uM in presence of KCl by UV-Vis spectroscopy; how it was run: as §1
[26] = Metal chelating activity assessed as compound-Fe2+ complex formation at stoichiometric ratio of 1:1 at 100 uM in presence of FeCl2 by UV-Vis spectroscopy
[27] = Cytotoxicity against mouse HT-22 cells assessed as reduction in cell viability incubated for 24 hrs by MTT assay; assay type: toxicity, cell-based; how it was run: as §2
[28] = Metal chelating activity assessed as compound-Cu2+ complex formation by measuring increase in absorption band intensity at 475 nm at 100 uM in presence of CuSO4 by UV-Vis spectroscopy; how it was run: as §3
[29] = Metal chelating activity assessed as compound-Ca2+ complex formation by measuring optical responses at 100 uM in presence of CaCl2 by UV-Vis spectroscopy; how it was run: as §1
[30] = Cytotoxicity against human SH-SY5Y cells assessed as reduction in cell viability incubated for 24 hrs by MTT assay; assay type: toxicity, cell-based; how it was run: as §2
[31] = Metal chelating activity assessed as compound-Cu2+ complex formation at stoichiometric ratio of 1:1 at 100 uM in presence of CuSO4 by UV-Vis spectroscopy; how it was run: as §3
H9c2 [32] = test: Neuroprotective activity against H2O2-induced oxidative damage in rat H9c2 cells assessed as increase in cell viability at 125 to 500 uM pretreated for 24 hrs followed by H2O2 challenge for 2 hrs by MTT assay; assay type: functional, cell-based; details: dose 125-500 µM, time 26.0 hrs
BV-2 [33] = test: Antioxidant activity in mouse BV-2 cells assessed as reduction in H2O2-induced intracellular ROS accumulation at 125 to 500 uM pretreated for 24 hrs followed by H2O2 challenge for 12 hrs by DCFH-DA staining based inverted fluorescence microscopy; assay type: functional, cell-based; details: dose 125-500 µM, time 36.0 hrs
How it was run: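 BV-2 cells (2 × 10^5/well) are pretreated with compound for 24 h, then given 1000 μM H2O2 for 12 h. They are loaded with 10 μM DCFH-DA in serum-free medium for 30 min at 37 °C and washed three times with PBS.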

BV-2 [34] = test: Antioxidant activity in mouse BV-2 cells assessed as reduction in H2O2-induced ROS burst by measuring increase in SOD activity at 125 to 500 uM treated with compound prior to H2O2 challenge; assay type: functional, cell-based; details: dose 125-500 µM
BV-2 [35] = test: Antioxidant activity in mouse BV-2 cells assessed as reduction in H2O2-induced intracellular ROS accumulation by measuring intracellular ROS level at 500 uM pretreated for 24 hrs followed by H2O2 challenge for 12 hrs by DCFH-DA staining based flow cytometry (reference value: 40.7%); assay type: functional; parameters: scale not given: the % may be the effect or the level left; details: time 36 hrs

O=c1cc(CO)oc(-c2oc(CO)cc(=O)c2O)c1O
Activity (H9c2 [1]): Active | inhibition [2]: 17% | Activity [3]: inactive | fold change (FC) [4]: 2 | IC50 at 24 h [5]: > 500 µM | Activity [6]: Active | Activity [7]: 56% | Activity [8]: inactive | Activity [9]: 79.4% | Activity [10]: inactive | Activity [11]: Active | Activity [12]: Active | Activity [13]: Active | IC50 at 24 h [14]: > 500 µM | Activity (BV-2 [15]): 29.4% | Activity (BV-2 [16]): 24.8% | Activity [17]: Active | Activity (H9c2 [18]): Active | fold change (FC) [19]: 2 | Activity [20]: 14% | Activity [21]: 50.3% | Activity [22]: Active | IC50 at 24 h [23]: > 500 µM | Activity (SH-SY5Y): Active | Activity (H9c2 [24]): Active | Activity [25]: inactive | Activity [26]: Active | IC50 at 24 h [27]: > 500 µM | Activity [28]: Active | Activity [29]: inactive | IC50 at 24 h [30]: > 500 µM | Activity [31]: Active | Activity (H9c2 [32]): Active | Activity (BV-2 [33]): Active | Activity (BV-2 [34]): Dose-Dependent Effect | Activity (BV-2 [35]): 21.6%

O=C1O[C@H]([C@@H](O)CO)C(O)=C1O
Activity [7]: 39.7%

O=c1cc(CO)occ1O [KOJIC ACID]
inhibition [2]: 14.6% | IC50 at 24 h [5]: > 500 µM | Activity [9]: 46.8% | IC50 at 24 h [14]: > 500 µM | Activity [21]: 17.8% | IC50 at 24 h [23]: > 500 µM | IC50 at 24 h [27]: > 500 µM | IC50 at 24 h [30]: > 500 µM
